Measurements published in ChEMBL document CHEMBL1125423, “Potent and systemically active aminopeptidase N inhibitors designed from active-site investigation” (J Med Chem, 1992).

What was measured:
Aminopeptidase N [1] = molecular target: T1, Aminopeptidase N (Sus scrofa, UniProt P15145); test: Inhibition of [3H]Leu-enkephalin binding to Aminopeptidase N from hog kidney
T1 sequence (P15145 whole entry): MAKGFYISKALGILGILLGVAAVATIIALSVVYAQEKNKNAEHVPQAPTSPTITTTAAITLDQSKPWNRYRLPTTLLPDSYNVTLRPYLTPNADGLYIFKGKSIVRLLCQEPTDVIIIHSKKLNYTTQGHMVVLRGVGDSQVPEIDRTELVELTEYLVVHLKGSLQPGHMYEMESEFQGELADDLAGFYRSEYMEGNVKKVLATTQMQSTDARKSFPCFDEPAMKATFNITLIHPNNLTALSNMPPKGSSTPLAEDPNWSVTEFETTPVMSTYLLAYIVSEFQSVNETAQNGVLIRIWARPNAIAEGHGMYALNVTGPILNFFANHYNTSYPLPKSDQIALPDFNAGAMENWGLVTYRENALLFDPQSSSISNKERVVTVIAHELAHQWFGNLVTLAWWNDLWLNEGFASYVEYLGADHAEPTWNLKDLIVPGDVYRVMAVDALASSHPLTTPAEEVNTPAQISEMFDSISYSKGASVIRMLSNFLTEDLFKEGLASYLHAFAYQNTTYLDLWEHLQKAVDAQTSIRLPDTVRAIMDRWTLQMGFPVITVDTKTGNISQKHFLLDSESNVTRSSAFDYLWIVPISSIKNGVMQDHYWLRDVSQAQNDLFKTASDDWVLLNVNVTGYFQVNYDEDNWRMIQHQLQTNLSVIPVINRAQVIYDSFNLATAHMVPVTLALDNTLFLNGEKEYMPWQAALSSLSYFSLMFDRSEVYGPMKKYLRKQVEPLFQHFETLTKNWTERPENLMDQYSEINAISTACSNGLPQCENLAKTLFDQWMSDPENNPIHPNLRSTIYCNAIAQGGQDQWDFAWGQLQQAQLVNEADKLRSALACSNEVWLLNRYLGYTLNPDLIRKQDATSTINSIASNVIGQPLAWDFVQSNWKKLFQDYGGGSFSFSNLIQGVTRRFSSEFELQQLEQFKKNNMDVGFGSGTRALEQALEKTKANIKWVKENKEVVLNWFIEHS
How it was run: (§1)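 Hog kidney APN preincubated 15 min at 25 °C with rising inhibitor concentrations in 50 mM Tris-HCl pH 7.4; thiols supplied as disulfides reduced in situ with 100 equiv DTT. [3H]Tyr1-Leu5-enkephalin added at 10 nM final (Km 50 μM); reaction stopped after 15 min with HCl. Released [3H]Tyr separated on polystyrene beads; IC50 determined.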

Mus musculus [2] = test: Compound (40 mg/kg) was tested for antinociceptive responses induced in hot plate test in mice after an iv dose of acetorphan 10 mg/kg.; type: functional
How it was run: (§2)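 Male Swiss mice (20–22 g); agents given iv under disulfide form together with acetorphan 10 mg/kg, in ethanol 10%/cremophor EL 10%/water 80% at 0.1 mL per 10 g; vehicle-injected controls. Jump latency read on hot plate at 55 ± 0.5 °C 15 min after injection, cut-off 240 s. % analgesia = (test − control latency)/(cut-off − control latency) × 100; ANOVA then Dunnett's t test.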

Mus musculus [3] = test: Compound (20 mg/kg) was tested for antinociceptive responses induced in hot plate test in mice after an iv dose of acetorphan 10 mg/kg.; type: functional; how it was run: as §2
Mus musculus [4] = test: Compound (10 mg/kg) was tested for antinociceptive responses induced in hot plate test in mice after an iv dose of acetorphan 10 mg/kg.; type: functional; how it was run: as §2
Mus musculus [5] = test: Compound( 5 mg/kg) was tested for antinociceptive responses induced in hot plate test in mice after an iv dose of acetorphan 10 mg/kg.; type: functional; how it was run: as §2
Aminopeptidase N [6] = molecular target: T1, Aminopeptidase N; test: Compound was tested for inhibitory potency against aminopeptidase N from hog kidney, using [3H]Leu-enkephalin as substrate; how it was run: as §1
Mus musculus [7] = test: Compound( 20 mg/kg) was tested for antinociceptive responses induced in hot plate test in mice after an iv dose of acetorphan 10 mg/kg.; type: functional
How it was run: (§3)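 Male Swiss mice (20–22 g) given compound as disulfide form iv, coadministered with acetorphan 10 mg/kg, in ethanol (10%)/cremophor EL (10%)/water (80%) vehicle, 0.1 mL per 10 g; controls got vehicle. Hot plate at 55 ± 0.5 °C 15 min later; jump latency recorded, cut-off 240 s. % analgesia = (test − control latency)/(cut-off − control latency) × 100; ANOVA then Dunnett's t test.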

Mus musculus [8] = test: Compound( 5 mg/kg) was tested for antinociceptive responses induced in hot plate test in mice(% analgesia) after an iv dose of acetorphan 10 mg/kg.; type: functional; how it was run: as §3
Mus musculus [9] = test: Compound( 10 mg/kg) was tested for antinociceptive responses induced in hot plate test in mice after an iv dose of acetorphan 10 mg/kg.; type: functional; how it was run: as §3

| SMILES | IC50 (Aminopeptidase N [1]) | Jump latency time (Mus musculus [2]) | Jump latency time (Mus musculus [3]) | further results |
| --- | --- | --- | --- | --- |
| CC(C)(C)SCC(N)CS (centres undefined) | 40 nM |  |  |  |
| CC(C)CC(N)CS (centres undefined) | 22 nM | 240 s | 225.6 s |  |
| CNC(CS)CC(C)C (centres undefined) | 4000 nM |  |  |  |
| SCC(Cc1ccccc1)NCc1ccccc1 (centres undefined) | 160000 nM |  |  |  |
| C[S+]([O-])CCC(N)CS (centres undefined) |  |  | 240 s | Jump latency time (Mus musculus [4]): 236 s; Jump latency time (Mus musculus [5]): 216.9 s |
| CSCCC(N)CS (centres undefined) |  |  | 240 s | Jump latency time (Mus musculus [4]): 225.4 s; Jump latency time (Mus musculus [5]): 200.8 s |
| NC(CS)Cc1ccc2ccccc2c1 (centres undefined) | 130 nM | 132.8 s | 106.6 s |  |
| NC(CS)CSCc1ccccc1 (centres undefined) | 90 nM | 233.6 s | 232.2 s |  |
| NC(CS)COCc1ccccc1 (centres undefined) | 56 nM | 229.4 s | 166.5 s |  |
| NC(CSCc1ccccc1)Cc1ccccc1 (centres undefined) | 80000 nM |  |  |  |
| NC(CS)c1ccccc1 (centres undefined) |  |  |  | IC50 (Aminopeptidase N [6]): 25 nM |
| NC(CS)Cc1ccc(O)cc1 (centres undefined) |  | 166.4 s | 119 s | Jump latency time (Mus musculus [5]): 112.9 s; IC50 (Aminopeptidase N [6]): 45 nM |
| NC(CS)CC1CCCCC1 (centres undefined) |  |  |  | IC50 (Aminopeptidase N [6]): 45 nM |
| NC(Cc1ccccc1)CP(=O)(O)O (centres undefined) | 500000 nM |  |  |  |
| NC(CC(=O)O)Cc1ccccc1 (centres undefined) |  |  |  | IC50 (Aminopeptidase N [6]): 800000 nM |
| NC(CS)Cc1ccccc1 (centres undefined) |  |  |  | Jump latency time (Mus musculus [7]): 204.2 s; ED50 (Mus musculus [8]): 12 mg/kg; Jump latency time (Mus musculus [5]): 90 s; Jump latency time (Mus musculus [9]): 147.9 s |
